Data reported in ChEMBL document CHEMBL4354843, “Structure-Based Design of a Potent and Selective Covalent Inhibitor for SRC Kinase That Targets a P-Loop Cysteine” (J Med Chem, 2020).
The source made the active and inactive calls.

Experiments:
[1] = target: Mitogen-activated protein kinase; ERK1/ERK2 (Homo sapiens) (UniProt P27361+P28482); assay: Inhibition of ERK1/2 in human HCC827 cells assessed as blocking of ERK1/2 pulldown at 1 uM in presence of TL13-68 incubated for 2 hrs by Western blot analysis; assay type: cell-based
Method in brief: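 H1975 or HCC827 cells treated with 1 μM compound or DMSO for 2 h, rinsed twice in cold PBS, and lysed in M-PER with protease/phosphatase inhibitors. Lysate rocked overnight at 4 °C with 1 μM TL13-68, then streptavidin pulldown with five cold washes. Bound kinases detected by Western blot. Two independent experiments.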

[2] = target: RAC-beta serine/threonine-protein kinase (Homo sapiens) (UniProt P31751); assay: Binding affinity to wild-type human partial length AKT2 expressed in bacterial expression system assessed as residual binding level at 1 uM by Kinomescan method relative to control
[3] = target: Citron Rho-interacting kinase (Homo sapiens) (UniProt O14578); assay: Binding affinity to wild-type human partial length CIT (M68 to E432 residues) expressed in bacterial expression system assessed as residual binding level at 1 uM by Kinomescan method relative to control
[4] = target: Macrophage colony-stimulating factor 1 receptor (Homo sapiens) (UniProt P07333); assay: Binding affinity to wild-type human partial length autoinhibited CSF1R (Y538 to S939 residues) expressed in mammalian expression system assessed as residual binding level at 1 uM by Kinomescan method relative to control
Method in brief: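 Active site-directed competition binding panel (KinomeScan, 468 kinases). Test compound at 1 μM. Read-out is kinase binding remaining versus DMSO control, expressed as percent of control. Scores above 35% are treated as weak binding.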

[5] = target: Death-associated protein kinase 1 (Homo sapiens) (UniProt P53355); assay: Binding affinity to wild-type human partial length DAPK1 (M1 to F296 residues) expressed in bacterial expression system assessed as residual binding level at 1 uM by Kinomescan method relative to control
[6] = target: Serine/threonine-protein kinase DCLK3 (Homo sapiens) (UniProt Q9C098); assay: Binding affinity to wild-type human partial length DCAMKL3 (E140 to V628 residues) expressed in bacterial expression system assessed as residual binding level at 1 uM by Kinomescan method relative to control
[7] = tested on: Receptor-type tyrosine-protein kinase FLT3 (Homo sapiens), P36888 [UNDEFINED MUTATION]; assay: Binding affinity to human partial length FLT3 ITD mutant expressed in bacterial expression system assessed as residual binding level at 1 uM by Kinomescan method relative to control
Method in brief: (§1)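 KinomeScan active site-directed competition binding panel (468 kinases), compound tested at 1 μM. Result expressed as remaining kinase signal versus DMSO control (percent of control).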

[8] = target: Mitogen-activated protein kinase kinase kinase 3 (Homo sapiens) (UniProt Q99759); assay: Binding affinity to wild-type human partial length MAP3K3 (E320 to Y626 residues) expressed in mammalian expression system assessed as residual binding level at 1 uM by Kinomescan method relative to control
[9] = target: Serine/threonine-protein kinase MARK2 (Homo sapiens) (UniProt Q7KZI7); assay: Binding affinity to wild-type human partial length MARK2 (M1 to R450 residues) expressed in bacterial expression system assessed as residual binding level at 1 uM by Kinomescan method relative to control
[10] = tested on: Hepatocyte growth factor receptor (Homo sapiens), P08581 [Y1235D]; assay: Binding affinity to human partial length MET Y1235D mutant (D1010 to S1367 residues) expressed in bacterial expression system assessed as residual binding level at 1 uM by Kinomescan method relative to control; method in brief: as §1
[11] = target: Serine/threonine-protein kinase PAK 4 (Homo sapiens) (UniProt O96013); assay: Binding affinity to wild-type human partial length PAK4 (Q144 to R438 residues) expressed in bacterial expression system assessed as residual binding level at 1 uM by Kinomescan method relative to control
[12] = tested on: Phosphatidylinositol 4,5-bisphosphate 3-kinase catalytic subunit alpha isoform (Homo sapiens), P42336 [H1047L]; assay: Binding affinity to human partial length PIK3CA H1047L mutant (R108 to N1068 residues) expressed in mammalian expression system assessed as residual binding level at 1 uM by Kinomescan method relative to control; method in brief: as §1
[13] = target: Phosphatidylinositol 5-phosphate 4-kinase type-2 gamma (Homo sapiens) (UniProt Q8TBX8); assay: Binding affinity to wild-type human partial length PIP5K2C (M1 to A421 residues) expressed in mammalian expression system assessed as residual binding level at 1 uM by Kinomescan method relative to control
[14] = target: cAMP-dependent protein kinase catalytic subunit alpha (Homo sapiens) (UniProt P17612); assay: Binding affinity to wild-type human partial length PKAC-alpha (G10 to F351 residues) expressed in bacterial expression system assessed as residual binding level at 1 uM by Kinomescan method relative to control
[15] = target: Serine/threonine-protein kinase N1 (Homo sapiens) (UniProt Q16512); assay: Binding affinity to wild-type human partial length PKN1 (E598 to C948 residues) expressed in bacterial expression system assessed as residual binding level at 1 uM by Kinomescan method relative to control
Method in brief: (§2)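 Active-site-directed competition binding panel of 468 kinases (KinomeScan), compound at 1 μM. The read-out is kinase remaining bound, given as a percentage of the DMSO control. […]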

[16] = target: Serine/threonine-protein kinase PLK3 (Homo sapiens) (UniProt Q9H4B4); assay: Binding affinity to wild-type human partial length PLK3 (A42 to L334 residues) expressed in mammalian expression system assessed as residual binding level at 1 uM by Kinomescan method relative to control
[17] = target: Serine/threonine-protein kinase D3 (Homo sapiens) (UniProt O94806); assay: Binding affinity to wild-type human partial length PRKD3 (S543 to E863 residues) expressed in bacterial expression system assessed as residual binding level at 1 uM by Kinomescan method relative to control; method in brief: as §2
[18] = target: Dual serine/threonine and tyrosine protein kinase (Homo sapiens) (UniProt Q6XUX3); assay: Binding affinity to wild-type human full length RIPK5 (M1 to T929 residues) expressed in mammalian expression system assessed as residual binding level at 1 uM by Kinomescan method relative to control
Method in brief: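 Active-site-directed competition binding screen across a 468-kinase panel, run with the test compound at 1 μM. The read-out is the kinase signal remaining relative to a DMSO control, reported as a percentage. […]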

[19] = target: SNF-related serine/threonine-protein kinase (Homo sapiens) (UniProt Q9NRH2); assay: Binding affinity to wild-type human partial length SNRK (M1 to E339 residues) expressed in mammalian expression system assessed as residual binding level at 1 uM by Kinomescan method relative to control
[20] = target: BDNF/NT-3 growth factors receptor (Homo sapiens) (UniProt Q16620); assay: Binding affinity to wild-type human partial length TRKB (Q547 to G838 residues) expressed in mammalian expression system assessed as residual binding level at 1 uM by Kinomescan method relative to control

Serine/threonine-protein kinase MARK2 (Homo sapiens), sequence (Q7KZI7 whole entry, the tested form may be a part): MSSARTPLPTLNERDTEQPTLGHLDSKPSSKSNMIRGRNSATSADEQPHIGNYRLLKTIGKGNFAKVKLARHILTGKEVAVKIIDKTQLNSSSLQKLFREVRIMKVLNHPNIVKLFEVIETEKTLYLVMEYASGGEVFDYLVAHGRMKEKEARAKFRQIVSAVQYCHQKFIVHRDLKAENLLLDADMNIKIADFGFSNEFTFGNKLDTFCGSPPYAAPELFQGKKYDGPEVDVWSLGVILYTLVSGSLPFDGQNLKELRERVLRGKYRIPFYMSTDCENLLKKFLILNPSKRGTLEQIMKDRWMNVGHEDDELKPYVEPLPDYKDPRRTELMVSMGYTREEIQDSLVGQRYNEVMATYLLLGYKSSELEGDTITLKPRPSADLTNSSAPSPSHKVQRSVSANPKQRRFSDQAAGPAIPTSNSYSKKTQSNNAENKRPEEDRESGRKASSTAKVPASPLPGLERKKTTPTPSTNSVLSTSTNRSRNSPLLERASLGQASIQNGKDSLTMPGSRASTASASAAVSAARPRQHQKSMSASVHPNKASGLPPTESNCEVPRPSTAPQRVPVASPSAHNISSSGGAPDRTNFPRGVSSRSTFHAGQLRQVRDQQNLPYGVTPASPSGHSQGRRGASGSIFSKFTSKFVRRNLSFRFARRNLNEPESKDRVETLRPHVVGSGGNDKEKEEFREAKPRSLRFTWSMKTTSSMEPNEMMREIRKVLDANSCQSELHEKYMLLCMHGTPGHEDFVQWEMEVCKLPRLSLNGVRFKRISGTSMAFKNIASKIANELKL
RAC-beta serine/threonine-protein kinase (Homo sapiens), sequence (P31751 whole entry, the tested form may be a part): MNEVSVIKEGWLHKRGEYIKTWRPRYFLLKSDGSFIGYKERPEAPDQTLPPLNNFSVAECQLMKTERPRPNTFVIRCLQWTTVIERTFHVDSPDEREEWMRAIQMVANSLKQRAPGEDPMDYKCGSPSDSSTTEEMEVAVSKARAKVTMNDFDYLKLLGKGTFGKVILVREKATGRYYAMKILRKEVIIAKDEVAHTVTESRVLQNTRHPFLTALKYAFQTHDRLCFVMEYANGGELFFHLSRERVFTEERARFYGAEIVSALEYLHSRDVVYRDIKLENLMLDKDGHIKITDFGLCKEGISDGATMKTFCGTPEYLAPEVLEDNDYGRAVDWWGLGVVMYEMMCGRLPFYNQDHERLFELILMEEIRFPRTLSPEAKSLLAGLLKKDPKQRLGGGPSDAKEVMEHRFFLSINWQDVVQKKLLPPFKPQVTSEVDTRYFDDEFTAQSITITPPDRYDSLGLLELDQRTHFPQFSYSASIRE
Phosphatidylinositol 5-phosphate 4-kinase type-2 gamma (Homo sapiens), sequence (Q8TBX8 whole entry, the tested form may be a part): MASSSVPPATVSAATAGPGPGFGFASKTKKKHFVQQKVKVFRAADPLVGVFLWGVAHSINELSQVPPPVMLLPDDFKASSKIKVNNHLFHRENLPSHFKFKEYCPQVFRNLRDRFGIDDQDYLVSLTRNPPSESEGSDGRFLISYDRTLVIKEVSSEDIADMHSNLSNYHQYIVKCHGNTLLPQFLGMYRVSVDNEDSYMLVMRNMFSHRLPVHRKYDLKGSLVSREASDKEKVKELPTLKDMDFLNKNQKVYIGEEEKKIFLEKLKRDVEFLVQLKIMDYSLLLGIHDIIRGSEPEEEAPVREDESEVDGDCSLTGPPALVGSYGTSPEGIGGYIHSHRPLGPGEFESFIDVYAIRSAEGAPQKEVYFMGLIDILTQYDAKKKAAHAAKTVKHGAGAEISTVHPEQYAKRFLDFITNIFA
Citron Rho-interacting kinase (Homo sapiens), sequence (O14578 whole entry, the tested form may be a part): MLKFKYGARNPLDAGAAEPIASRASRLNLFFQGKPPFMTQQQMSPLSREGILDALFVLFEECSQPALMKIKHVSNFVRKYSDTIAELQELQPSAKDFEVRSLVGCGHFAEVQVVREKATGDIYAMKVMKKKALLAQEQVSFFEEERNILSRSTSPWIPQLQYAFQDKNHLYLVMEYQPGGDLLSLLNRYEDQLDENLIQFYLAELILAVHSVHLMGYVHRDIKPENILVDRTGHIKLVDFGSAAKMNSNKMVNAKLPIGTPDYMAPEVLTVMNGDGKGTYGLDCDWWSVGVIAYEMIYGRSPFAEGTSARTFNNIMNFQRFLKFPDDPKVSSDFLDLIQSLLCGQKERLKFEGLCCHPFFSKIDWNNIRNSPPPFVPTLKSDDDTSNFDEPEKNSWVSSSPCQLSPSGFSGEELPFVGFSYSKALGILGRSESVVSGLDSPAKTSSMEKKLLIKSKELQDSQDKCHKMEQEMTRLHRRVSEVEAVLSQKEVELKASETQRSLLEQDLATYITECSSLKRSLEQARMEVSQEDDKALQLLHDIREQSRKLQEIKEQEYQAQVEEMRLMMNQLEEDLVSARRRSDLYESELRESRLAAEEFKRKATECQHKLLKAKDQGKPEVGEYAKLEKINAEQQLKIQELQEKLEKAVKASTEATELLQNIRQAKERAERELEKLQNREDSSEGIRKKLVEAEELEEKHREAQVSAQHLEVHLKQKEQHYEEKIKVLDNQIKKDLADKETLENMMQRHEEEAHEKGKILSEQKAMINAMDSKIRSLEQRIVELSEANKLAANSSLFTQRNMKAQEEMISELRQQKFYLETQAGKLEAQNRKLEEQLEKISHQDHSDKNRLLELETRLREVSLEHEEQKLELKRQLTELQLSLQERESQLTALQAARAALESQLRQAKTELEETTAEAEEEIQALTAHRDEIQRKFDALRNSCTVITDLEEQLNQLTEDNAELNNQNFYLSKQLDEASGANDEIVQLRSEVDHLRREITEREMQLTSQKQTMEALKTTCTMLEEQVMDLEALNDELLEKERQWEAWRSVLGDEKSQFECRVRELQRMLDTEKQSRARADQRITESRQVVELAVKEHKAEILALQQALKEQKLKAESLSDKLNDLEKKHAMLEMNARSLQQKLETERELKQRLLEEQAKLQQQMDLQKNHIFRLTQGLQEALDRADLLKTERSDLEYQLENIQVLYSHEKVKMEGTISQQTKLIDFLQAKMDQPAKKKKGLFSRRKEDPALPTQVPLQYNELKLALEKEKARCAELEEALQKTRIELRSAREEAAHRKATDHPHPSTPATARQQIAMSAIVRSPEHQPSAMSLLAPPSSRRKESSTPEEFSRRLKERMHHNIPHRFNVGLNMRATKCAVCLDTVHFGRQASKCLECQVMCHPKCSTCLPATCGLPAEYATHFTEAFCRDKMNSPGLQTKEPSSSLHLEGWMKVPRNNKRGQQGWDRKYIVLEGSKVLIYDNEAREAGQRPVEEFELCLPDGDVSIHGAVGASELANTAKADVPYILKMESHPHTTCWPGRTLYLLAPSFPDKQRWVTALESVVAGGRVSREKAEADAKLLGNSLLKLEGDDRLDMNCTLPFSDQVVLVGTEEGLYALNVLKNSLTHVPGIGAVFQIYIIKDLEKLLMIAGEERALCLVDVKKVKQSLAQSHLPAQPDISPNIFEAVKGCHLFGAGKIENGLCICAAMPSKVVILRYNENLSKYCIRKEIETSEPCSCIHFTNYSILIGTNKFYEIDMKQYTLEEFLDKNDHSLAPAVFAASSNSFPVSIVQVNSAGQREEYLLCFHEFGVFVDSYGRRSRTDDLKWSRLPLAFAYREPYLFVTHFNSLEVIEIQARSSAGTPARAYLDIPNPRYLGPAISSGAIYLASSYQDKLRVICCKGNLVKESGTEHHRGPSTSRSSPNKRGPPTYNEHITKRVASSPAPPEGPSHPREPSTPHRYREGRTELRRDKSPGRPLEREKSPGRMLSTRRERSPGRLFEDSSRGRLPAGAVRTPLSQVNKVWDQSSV
Mitogen-activated protein kinase; ERK1/ERK2 (Homo sapiens), sequence (P27361 whole entry, looked up): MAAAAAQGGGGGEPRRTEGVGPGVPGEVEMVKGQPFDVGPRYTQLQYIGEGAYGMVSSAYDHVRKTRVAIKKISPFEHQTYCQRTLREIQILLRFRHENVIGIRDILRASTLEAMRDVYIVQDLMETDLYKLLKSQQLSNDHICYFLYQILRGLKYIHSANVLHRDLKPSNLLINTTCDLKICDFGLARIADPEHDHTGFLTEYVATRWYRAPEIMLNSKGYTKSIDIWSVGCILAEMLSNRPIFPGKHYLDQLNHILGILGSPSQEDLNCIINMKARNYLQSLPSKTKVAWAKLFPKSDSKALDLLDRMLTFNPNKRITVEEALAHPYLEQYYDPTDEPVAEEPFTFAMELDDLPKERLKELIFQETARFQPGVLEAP
Mitogen-activated protein kinase; ERK1/ERK2 (Homo sapiens), sequence (P28482 whole entry, looked up): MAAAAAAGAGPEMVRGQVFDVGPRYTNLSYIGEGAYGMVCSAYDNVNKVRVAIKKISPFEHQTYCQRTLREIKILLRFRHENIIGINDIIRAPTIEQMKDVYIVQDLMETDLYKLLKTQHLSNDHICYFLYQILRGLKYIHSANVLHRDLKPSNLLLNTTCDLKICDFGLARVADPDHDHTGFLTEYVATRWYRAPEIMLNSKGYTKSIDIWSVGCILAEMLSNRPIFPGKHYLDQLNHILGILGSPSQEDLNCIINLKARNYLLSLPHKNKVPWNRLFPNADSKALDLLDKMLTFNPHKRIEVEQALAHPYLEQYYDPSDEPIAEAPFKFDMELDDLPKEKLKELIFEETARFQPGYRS
Serine/threonine-protein kinase PAK 4 (Homo sapiens), sequence (O96013 whole entry, looked up, the tested form may be a part, canonical isoform): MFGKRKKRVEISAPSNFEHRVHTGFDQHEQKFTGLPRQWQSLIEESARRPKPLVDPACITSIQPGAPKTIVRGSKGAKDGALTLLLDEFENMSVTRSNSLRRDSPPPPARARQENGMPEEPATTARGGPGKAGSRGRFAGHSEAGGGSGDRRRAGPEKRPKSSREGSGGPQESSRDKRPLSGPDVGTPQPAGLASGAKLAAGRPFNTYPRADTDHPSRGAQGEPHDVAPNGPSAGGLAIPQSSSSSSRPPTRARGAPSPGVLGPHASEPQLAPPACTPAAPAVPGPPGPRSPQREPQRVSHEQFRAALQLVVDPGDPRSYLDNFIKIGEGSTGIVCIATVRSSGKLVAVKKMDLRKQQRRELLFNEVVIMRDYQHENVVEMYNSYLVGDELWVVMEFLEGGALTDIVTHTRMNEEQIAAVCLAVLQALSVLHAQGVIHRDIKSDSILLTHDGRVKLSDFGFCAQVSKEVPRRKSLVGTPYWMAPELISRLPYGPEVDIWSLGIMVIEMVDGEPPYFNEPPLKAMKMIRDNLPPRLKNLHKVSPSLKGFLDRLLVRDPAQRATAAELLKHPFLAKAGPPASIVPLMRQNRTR

C=CC(=O)Nc1ccccc1Nc1nc(Nc2ccc(N3CCN(C)CC3)cc2)ncc1C(=O)Nc1c(C)cccc1Cl
inactive: inhibition [1]
83%: Activity [15]
79%: Activity [4]
100%: Activity [2] | Activity [3] | Activity [5] | Activity [6] | Activity [7] | Activity [8] | Activity [9] | Activity [10] | Activity [11] | Activity [13] | Activity [14] | Activity [16] | Activity [18] | Activity [19] | Activity [20]
71%: Activity [12]
99%: Activity [17]
